ChEMBL document CHEMBL1123624, “Prodrugs of L-cysteine as protective agents against acetaminophen-induced hepatotoxicity. 2-(Polyhydroxyalkyl)- and 2-(polyacetoxyalkyl)thiazolidine-4(R)-carboxylic acids” (1987)

Assays:
Mus musculus [1] = species on record: Mus musculus; assay: Percentage survival of mice after 48 hr.; format: functional; parameters: concentration or dose not given beside the values
Outline: (§1)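 Male Swiss-Webster mice (19–31 g) were fasted overnight with water available. They received acetaminophen 750 mg/kg (4.97 mmol/kg) ip and then, 30 min later, prodrug 2.45 mmol/kg ip. The prodrug was given in sterile water, sterile 0.1 N NaHCO3, or as a slurry in 2% CMC. Food was then restored, and animals were checked at 12, 24 and 48 h. Survivors were counted at 48 h.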

Mus musculus [2] = species on record: Mus musculus; assay: Number of mice with necrosis was measured for compound along with acetaminophen showing necrosis rating of 1+ was reported.; format: functional
Rattus norvegicus [3] = species on record: Rattus norvegicus; assay: GSH level related to controls; format: functional
Outline: (§2)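 Primary rat hepatocyte cultures exposed to prodrug for 4 h; medium aspirated, cells rinsed with cold PBS, deproteinized with 5% sulfosalicylic acid. Total GSH (GSH + GSSG) measured by modified DTNB–glutathione reductase recycling, from cycling rate (ΔOD 412 nm/min); expressed as nmol/10^6 cells ± SE and relative to untreated controls.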

Mus musculus [4] = species on record: Mus musculus; assay: Number of mice with necrosis was measured for compound along with acetaminophen showing necrosis rating of 2+ was reported.; format: functional
Rattus norvegicus [5] = species on record: Rattus norvegicus; assay: Inhibitory effect on GSH elevation elicited by compound in rat hepatocytes in the presence of buthionine sulfoximine (BSO) (0.2 mM); format: functional, Hepatocyte
Outline: (§3)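 Primary rat hepatocytes pre-exposed to buthionine sulfoximine (0.20 mM) before 4 h incubation with prodrug (1.0 mM). Total GSH (GSH + GSSG) after PBS rinse and 5% sulfosalicylic acid deproteinization, by modified DTNB–glutathione reductase recycling (ΔOD 412 nm/min). Reported as nmol/10^6 cells ± SE and relative to untreated controls.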

Mus musculus [6] = species on record: Mus musculus; assay: No of mice protected out of 10 against acetaminophen-induced Hepatotoxicity after 48 h; format: functional; outline: as §1
Rattus norvegicus [7] = species on record: Rattus norvegicus; assay: GSH level related to controls in the presence of buthionine sulfoximine (BSO) (0.2 mM); format: functional; outline: as §3
Mus musculus [8] = species on record: Mus musculus; assay: Number of mice with necrosis was measured for compound along with acetaminophen showing necrosis rating of 3+ was reported.; format: functional
Rattus norvegicus [9] = species on record: Rattus norvegicus; assay: In vitro increased GSH content of rat hepatocytes when incubated with compound after 4 hr at 1.0 mM concentration.; format: functional, Hepatocyte; outline: as §2
Mus musculus [10] = species on record: Mus musculus; assay: Number of mice with necrosis was measured for compound along with acetaminophen showing necrosis rating of 0 was reported.; format: functional
Mus musculus [11] = species on record: Mus musculus; assay: Number of mice with necrosis was measured for compound along with acetaminophen showing necrosis rating of 4+ was reported.; format: functional
Mus musculus [12] = species on record: Mus musculus; assay: No of mice protected out of 12 against acetaminophen-induced Hepatotoxicity after 48 h; format: functional; outline: as §1
Rattus norvegicus [13] = species on record: Rattus norvegicus; assay: In vitro increased GSH content of rat hepatocytes when incubated with compound after 4 hr at 2.5 mM concentration.; format: functional, Hepatocyte; outline: as §2
Mus musculus [14] = species on record: Mus musculus; assay: Number of mice with necrosis was measured for compound along with acetaminophen and number of animals showing necrosis rating of 0 was reported.; format: functional
Mus musculus [15] = species on record: Mus musculus; assay: Number of mice with necrosis was measured for compound along with acetaminophen and number of animals showing necrosis rating of 3+ was reported.; format: functional
Mus musculus [16] = species on record: Mus musculus; assay: Protection of mice against acetaminophen-induced Hepatotoxicity; format: functional
Outline: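 Fasted male Swiss-Webster mice (19–31 g) were given acetaminophen 750 mg/kg ip, then prodrug 2.45 mmol/kg ip 30 min later. Outcomes were 48-h survival plus histology. Central-lobe liver sections came from animals found dead at 12/24/48 h or killed at 48 h. Sections were formalin-fixed and H&E-stained. Necrosis was rated blind using Mitchell's scale.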

Mus musculus [17] = species on record: Mus musculus; assay: Number of mice with necrosis was measured for compound along with acetaminophen and number of animals showing necrosis rating of 4+ was reported.; format: functional
Mus musculus [18] = species on record: Mus musculus; assay: Number of mice with necrosis was measured for compound along with acetaminophen and number of animals showing necrosis rating of 1+ was reported.; format: functional
Mus musculus [19] = species on record: Mus musculus; assay: Number of mice with necrosis was measured for compound along with acetaminophen and number of animals showing necrosis rating of 2+ was reported.; format: functional

SMILES	Survival (Mus musculus [1]) [%]	No. of animals (Mus musculus [2])	GSH level (Rattus norvegicus [3])	No. of animals (Mus musculus [4])	[GSH] (Rattus norvegicus [5]) [nmol/10^6 cells]	No. of survivors (Mus musculus [6])	GSH level (Rattus norvegicus [7])	No. of animals (Mus musculus [8])	[GSH] (Rattus norvegicus [9]) [nmol/10^6 cells]	No. of animals (Mus musculus [10])	No. of animals (Mus musculus [11])	No. of survivors (Mus musculus [12])	[GSH] (Rattus norvegicus [13])	No. of animals (Mus musculus [14])	No. of animals (Mus musculus [15])	Survival (Mus musculus [16]) [%]	No. of animals (Mus musculus [17])	No. of animals (Mus musculus [18])	No. of animals (Mus musculus [19])
O=C(O)[C@@H]1CSC(C(O)C(O)C(O)C(O)CO)N1 (stereo in doubt; 1f)	60	3	1.6	2	23.2	6	0.7	0	58	1	4								
O=C(O)[C@@H]1CSC(C(O)C(O)C(O)CO)N1 (stereo in doubt; 1d)	100	2	1.7	6	16.2		0.5	0	61.2	4	0	12							
O=C(O)[C@@H]1CSC(C(O)C(O)C(O)C(O)CO)N1 (stereo in doubt; 1h)	40	0		1	18.9	4	0.5		57.8	3	6								
CC(=O)N[C@@H](CS)C(=O)O [ACETYLCYSTEINE]	94												45.8 nM (10e6*cells)-1	13	1	17	1	3	0
CC(=O)Nc1ccc(O)cc1 [ACETAMINOPHEN]	17	0		1				0		0	11	2							
O=C(O)[C@@H]1CSC(C(O)C(O)C(O)CO)N1 (stereo in doubt; 1b)	40	1	1.2	2	19.5	4			42.9		7								
O=C(O)[C@@H]1CSC(C(O)CO)N1 (some centres undefined)	30	0	1.3	1	18.3	3	0.5	2	46.1	0	7								
O=C(O)[C@@H]1CSC(C(O)C(O)C(O)C(O)CO)N1 (stereo in doubt; 1g)	30	2	2.1	0	25.4	3		1	75.2	0	7								
O=C(O)[C@@H]1CSC(C(O)C(O)C(O)CO)N1 (stereo in doubt; 1c)	30	0	1.3	0	22.4	3	0.6	1	45.9	0	9								
O=C(O)[C@@H]1CSC(C(O)C(O)C(O)CO)N1 (stereo in doubt; 1e)	60		1.6		22.6	6	0.8		58.3	3	5								
